Source: PubChem BioAssay (The Scripps Research Institute Molecular Screening Center)
Compounds with a hit are over-represented: about 3.7% of the library has one in this group of screens.
TAAR1 antagonist: human TAAR1 antagonists, primary screen, Fluo-8 calcium fluorescence, CHO RD-HGA16 cells | Trace amine-associated receptor 1 (Homo sapiens), Q96RJ0 | antagonist | inhibition, % at 3 µM | 360,000 compounds, 1.5% hits | AID 624466, 2012;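 active = inhibition above a per-plate cutoff, the mean inhibition of test compounds on that plate plus 3 SD, cut at about 49% in these data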;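 note: 0% = DMSO plus EC80 beta-PEA response and 100% = DMSO alone without agonist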
Target sequence (Q96RJ0 whole entry, looked up): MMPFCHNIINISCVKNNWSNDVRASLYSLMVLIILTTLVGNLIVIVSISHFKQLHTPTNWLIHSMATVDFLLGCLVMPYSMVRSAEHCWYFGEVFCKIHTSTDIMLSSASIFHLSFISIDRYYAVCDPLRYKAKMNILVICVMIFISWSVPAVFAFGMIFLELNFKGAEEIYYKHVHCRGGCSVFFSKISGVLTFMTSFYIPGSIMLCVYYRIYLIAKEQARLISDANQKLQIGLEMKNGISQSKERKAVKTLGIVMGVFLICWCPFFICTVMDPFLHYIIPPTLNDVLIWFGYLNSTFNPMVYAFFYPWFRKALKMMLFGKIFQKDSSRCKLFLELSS
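test system = CHO RD-HGA16 cells bearing hTAAR1 | replication = singlicate | controls = DMSO-only wells and EC80 β-PEA-stimulated wells | reagent = EC80 β-phenethylamine stimulus | read-out basis = percent inhibition of PEA-evoked calcium signal, max/basal emission ratio | schedule = seeding 17-24 h prior, 75-min 37 °C, 30-min RT dye loading | signal = kinetic Fluo-8 calcium fluorescence measurement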
NS3 helicase inh: inhibitors of HCV NS3 helicase, primary screen, biochemical, Cy5 molecular beacon fluorescence | Hepatitis C virus NS3 helicase | NS3 helicase DNA unwinding | inhibition, % at 10.9 µM | 290,000 compounds, 0.56% hits | AID 1800, 2009;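 active = inhibition above the mean of all tested compounds plus 3 SD, set per campaign, cut at about 35% in these data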;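 note: 0% = DMSO wells and 100% = thioflavine S control wells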
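test system = hepatitis C virus NS3 helicase domain fragment enzyme | reagent = annealed dual-labelled DNA beacon duplex, ATP-started | times = 1 h at 25 °C | detection = Cy5 fluorescence, 0 and 60 min reads | read-out basis = percent inhibition from t60/t0 fluorescence ratio | control set = DMSO and thioflavine S | replication = one well per compound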
rCAG binder: binders of r(CAG) RNA repeats, primary screen, biochemical, fluorescence; r(CAG) RNA repeat, TO-PRO-1 dye displacement fluorescence; inhibition, % at 3 µM; 370,000 compounds, 1.3% hits; AID 651821, 2012;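 active = inhibition above the plate cutoff, the mean of all test compounds on that plate plus 3 SD, cut at about 35% in these data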;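 note: 0% = DMSO alone and 100% = 100 µM mitoxantrone as full dye displacement; higher means more dye released from RNA so lower well fluorescence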
core dimer inh: inhibitors of HCV core protein dimerization, primary screen, biochemical, TR-FRET, high-throughput; TR-FRET GST/Flag-core106 dimerization, 1536-well; inhibition, % at 5 µM; 300,000 compounds, 0.33% hits;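 active = inhibition above the mean of all tested compounds plus 3 SD, set per screening campaign, cut at about 45% in these data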
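assay system = GST-tagged and Flag-tagged HCV core protein residues 1-106 | controls = unlabelled core106 and no-GST-core106 wells | incubation = compound-protein-antibody incubation 4 h at 22.5 °C | probe or stimulus = Eu donor and XL665 acceptor anti-tag antibodies | read-out = % inhibition based on acceptor/donor emission ratio | signal = TR-FRET 671 and 617 nm emission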
TAAR1 ag: human TAAR1 agonists, primary screen, Fluo-8 calcium fluorescence, CHO RD-HGA16 cells. Trace amine-associated receptor 1 (Homo sapiens), Q96RJ0. vehicle wells 0%, saturating PEA agonist 100%. activation, % at 3 µM. 360,000 compounds, 0.99% hits;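 active = activation above the mean activation of all test compounds in the run plus 3 SD, cut at about 38% in these data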
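System: CHO-derived RD-HGA16 cells with stable Gα16 and human TAAR1. Times: 17-24 h plating, Fluo-8 75 min 37 °C, 30 min RT. Measured by: calcium-sensitive Fluo-8 signal, excitation 470-495, emission 515-575 nm. Read-out basis: % activation relative to PEA EC100 response. Control set: DMSO and PEA EC100. Repeats: no replicates (n 1).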
rCAG bind conf: small molecules binding CAG repeat RNA – biochemical, fluorescence, confirmation. shares compounds with rCAG binder. r(CAG) RNA repeat, TO-PRO-1 dye displacement fluorescence. inhibition, % at 3 µM. 4,300 compounds, 70% hits. AID 652065, 2013;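 active = inhibition above a per-plate cutoff, the mean inhibition of sample wells plus 3 SD, cut at about 35% in these data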;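 note: loss of TO-PRO-1 fluorescence as compound displaces dye from 1x1 AA loop RNA; 0% = DMSO only wells and 100% = 100 µM mitoxantrone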
dCAG dye counter: displacement of TO-PRO-1 from CAG DNA duplex, counter-screen for rCAG RNA repeat binder project, biochemical, fluorescence, TO-PRO-1 dye, d(CAG) DNA oligo; shares compounds with rCAG binder; d(CAG) DNA oligo TO-PRO-1 dye displacement; inhibition, % at 3 µM; 4,300 compounds, 94% hits; AID 652068, 2013;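 active = inhibition above its plate's cutoff, the mean test-well inhibition plus 3 SD, cut at about 4.8% in these data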;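 note: 0% = DNA dye mix with DMSO and 100% = 100 µM mitoxantrone; hits displace the dye from DNA and so lower well fluorescence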
Starred values were filed as active, the others as inactive.

Results for COc1ccccc1N1CCN(Cc2nc(-c3ccc(F)cc3)oc2C)CC1 ?
TAAR1 antagonist: 10; NS3 helicase inh: -11; rCAG binder: -5; core dimer inh: -7; TAAR1 ag: 1

What do the screens show for `O=C(N/N=C/c1cn(Cc2cccc(F)c2)c2ccccc12)c1cc(O)cc(O)c1`?
TAAR1 antagonist: -4; NS3 helicase inh: 18; rCAG binder: 50*; TAAR1 ag: 1; rCAG bind conf: 52*; dCAG dye counter: 29*

Results for CCOC(=O)[C@]12CCCCC/C=C\1N(CCc1ccc(Cl)cc1)C(=O)[C@H]2CC(=O)N1CCSCC1 ?
rCAG binder: 1

Results for O=C(NCC1CCCO1)c1onc(CSc2cccc3ccccc23)c1C(=O)O (stereo not drawn) ?
TAAR1 antagonist: 3; NS3 helicase inh: 24; rCAG binder: 42*; core dimer inh: 1; TAAR1 ag: 7; rCAG bind conf: 40*; dCAG dye counter: 6.2*

What do the screens show for `Cc1ccc2nc(-c3ccc(NC(=O)CCS(=O)(=O)c4ccccc4)cc3)sc2c1`?
TAAR1 antagonist: 22; NS3 helicase inh: -8; rCAG binder: 6; core dimer inh: -13; TAAR1 ag: 6

Results for NS(=O)(=O)c1cccnc1Nc1ccc(Cl)c(Cl)c1 ?
TAAR1 antagonist: -5; NS3 helicase inh: -10; rCAG binder: 1; core dimer inh: -8; TAAR1 ag: 13

How did C[C@@H]1COc2cc(Br)ccc2S(=O)(=O)N1Cc1cn(Cc2ccc(F)cc2)nn1 do in these assays?
rCAG binder: 2

How did Clc1cccc(-c2nc(NCCCN3CCOCC3)c3ccccc3n2)c1 do in these assays?
TAAR1 antagonist: 29; NS3 helicase inh: -38; rCAG binder: 3; core dimer inh: 2; TAAR1 ag: 16

How did CC(C)(C)C(=O)NC1CCCCN(Cc2cccc(C(F)(F)F)c2)C1=O (stereo not drawn) do in these assays?
rCAG binder: -1

Results for O=c1cc(-c2ccc([N+](=O)[O-])cc2)nc2cc(-c3ccc(F)cc3)[nH]n12 ?
TAAR1 antagonist: -18; NS3 helicase inh: 12; rCAG binder: 35*; core dimer inh: 2; TAAR1 ag: 2; rCAG bind conf: 50*; dCAG dye counter: 15*

What do the screens show for `CCc1ccc(OCC(=O)Nc2nnc(-c3ccco3)s2)cc1`?
TAAR1 antagonist: -27; NS3 helicase inh: 21; rCAG binder: 52*; core dimer inh: -2; TAAR1 ag: 39*; rCAG bind conf: 3; dCAG dye counter: 0

Results for COC(=O)[C@H](C(C)C)N(Cc1cn(Cc2ccccc2)nn1)S(=O)(=O)c1ccc(F)cc1Br ?
rCAG binder: 1

What do the screens show for `CCn1c(=O)n(CC(=O)N2CCCN(Cc3ccccc3)CC2)c(=O)c2ccccc21`?
rCAG binder: 0

What do the screens show for `O=C(CN(c1cccc(Br)c1)S(=O)(=O)c1ccccc1)N/N=C/c1cc([N+](=O)[O-])ccc1O`?
TAAR1 antagonist: 20; rCAG binder: 77*; core dimer inh: 8; TAAR1 ag: -1; rCAG bind conf: 89*; dCAG dye counter: 62*
